Holding throughout (format): functional
For assay [1], the system named is Mus musculus. Description: Evaluated for hypothermic activity in mice at a dose of 100 mg/Kg administered intraventricularly. A digest of the protocol: (§1)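 Intraventricular injection in mice, 5 μL volume, in ethanol/emulphor/saline (1:1:18) vehicle. Change in body temperature (°C) recorded by previously reported methods, with vehicle and Δ9-THC controls. Mean ± SEM; ANOVA with Dunnett's t test versus control, p < 0.05 two-tailed.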

Assay [2] has as its system Mus musculus. As to the kind of experiment: Evaluated for reduction in spontaneous locomotor activity in mice at a dose of 100 mg/Kg administered intraventricularly. The gist of the method:
(§2)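 Mice given intraventricular injection of 5 μL in ethanol/emulphor/saline (1:1:18). Spontaneous locomotor activity recorded as counts/10 min by previously reported methods, alongside vehicle and Δ9-THC controls. Mean ± SEM; ANOVA with Dunnett's t test, p < 0.05 two-tailed.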

Assay [3] deals with Mus musculus. As to the kind of experiment: Evaluated for reduction in spontaneous locomotor activity in mice at a dose of 150 mg/Kg administered intraventricularly. A digest of the protocol:
as §2

The test system of assay [4] is Mus musculus. Description: Evaluated for reduction in spontaneous locomotor activity in mice, at a dose of 0 mg/Kg administered intraventricularly. The gist of the method:
as §2

For assay [5], the system named is Mus musculus. Description: Evaluated for hypothermic activity in mice at a dose of 0 mg/Kg administered intraventricularly. A digest of the protocol: as §1
Assay [6] relates to Mus musculus. As to the kind of experiment: Evaluated for hypothermic activity in mice at a dose of 150 mg/Kg administered intraventricularly. The gist of the method:
as §1

For assay [7], the system named is Mus musculus. As to the kind of experiment: Tail-flick latency was determined at a concentration of 0 mg/Kg administered intraventricularly. The gist of the method: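 Tail-flick latency (s) in mice after intraventricular injection (5 μL) of ethanol/emulphor/saline (1:1:18) vehicle, measured by previously reported methods. Mean ± SEM; ANOVA with Dunnett's t test, p < 0.05 two-tailed.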
(In hot-plate and tail-flick tests a longer latency is read as antinociception.)

In assay [8] the test system is Mus musculus. Description: Evaluated for hypothermic activity in mice at a dose of 3 mg/Kg. A digest of the protocol:
(§3)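 Mice dosed by tail-vein injection (0.1 mL/10 g) in ethanol/emulphor/saline (1:1:18). Body temperature change (°C) measured by previously reported methods. Vehicle and Δ9-THC positive controls run each day. Mean ± SEM; ANOVA with Dunnett's t test versus control, p < 0.05 two-tailed.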

In assay [9] the test system is Mus musculus. Description: Evaluated for catalepsy activity in mice and percentage immobility was determined at a concentration of 0 mg/Kg. A digest of the protocol:
(§4)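 Mice, single tail-vein injection (0.1 mL/10 g) in ethanol/emulphor/saline (1:1:18). Catalepsy scored by ring test as % immobility, per previously reported methods. Vehicle and Δ9-THC positive-control groups run in each daily experiment. Mean ± SEM; ANOVA with Dunnett's t test versus control, p < 0.05 two-tailed.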

For assay [10], the system named is Mus musculus. As to the kind of experiment: Tail-flick latency was determined at a concentration of 3 mg/Kg. A digest of the protocol:
(§5)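 Mice, drug suspended in ethanol/emulphor/saline (1:1:18) and given by tail-vein injection (0.1 mL/10 g). Antinociception measured as tail-flick latency (s). Vehicle and Δ9-THC positive controls run in each daily experiment. Data given as mean ± SEM. ANOVA with Dunnett's t test against control, p < 0.05 (two-tailed).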

Assay [11] relates to Mus musculus. As to the kind of experiment: Evaluated for hypothermic activity in mice at a dose of 0 mg/Kg. The gist of the method:
as §3

Assay [12] has as its system Mus musculus. As to the kind of experiment: Evaluated for catalepsy activity in mice and percentage immobility was determined at a concentration of 3 mg/kg. The gist of the method:
as §4

Assay [13] deals with Mus musculus. Description: Tail-flick latency was determined at a concentration of 5 mg/Kg. A digest of the protocol:
as §5

Assay [14] concerns Mus musculus. As to the kind of experiment: Evaluated for catalepsy activity in mice and percentage immobility was determined at a concentration of 5 mg/Kg. The gist of the method: as §4
Assay [15] deals with Mus musculus. As to the kind of experiment: Evaluated for reduction in spontaneous locomotor activity in mice at a dose of 5 mg/Kg. The gist of the method:
(§6)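 Tail-vein injection in mice (0.1 mL/10 g; ethanol/emulphor/saline 1:1:18). Spontaneous locomotor activity counted as counts/10 min, per previously reported methods. Daily vehicle and Δ9-THC positive controls. Mean ± SEM; ANOVA with Dunnett's t test, p < 0.05 two-tailed.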

The subject of assay [16] is Mus musculus. As to the kind of experiment: Evaluated for reduction in spontaneous locomotor activity in mice, at a dose of 0 mg/Kg. A digest of the protocol: as §6
For assay [17], the system named is Mus musculus. Description: Evaluated for hypothermic activity in mice at a dose of 5 mg/Kg. A digest of the protocol: as §3
Assay [18] concerns Mus musculus. As to the kind of experiment: Evaluated for reduction in spontaneous locomotor activity in mice at a dose of 3 mg/Kg. The gist of the method:
as §6

The test system of assay [19] is Mus musculus. Description: Tail-flick latency was determined at a concentration of 0 mg/Kg. A digest of the protocol:
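Antinociception in mice by tail-flick latency (s), per previously reported methods, after tail-vein injection (0.1 mL/10 g) in ethanol/emulphor/saline (1:1:18). Vehicle and Δ9-THC controls run daily. Mean ± SEM; ANOVA with Dunnett's t test, p < 0.05 two-tailed.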

The test system of assay [20] is Mus musculus. Description: Evaluated for hypothermic activity in mice at a dose of 3 mg/kg. The gist of the method: as §3
The subject of assay [21] is Mus musculus. As to the kind of experiment: Tail-flick latency was determined at a concentration of 3 mg/kg. The gist of the method:
as §5

The test system of assay [22] is Mus musculus. Description: Evaluated for catalepsy activity in mice and percentage immobility was determined at a concentration of 5 mg/kg. A digest of the protocol: as §4
Assay [23] deals with Mus musculus. Description: Evaluated for reduction in spontaneous locomotor activity in mice at a dose of 6 mg/Kg. The gist of the method:
as §6

The test system of assay [24] is Mus musculus. Description: Tail-flick latency was determined at a concentration of 6 mg/kg. The gist of the method:
as §5

Assay [25] relates to Mus musculus. As to the kind of experiment: Evaluated for catalepsy activity in mice and percentage immobility was determined at a concentration of 3 mg/Kg. A digest of the protocol: as §4
The test system of assay [26] is Mus musculus. Description: Evaluated for hypothermic activity in mice at a dose of 6 mg/kg. The gist of the method: as §3
Assay [27] deals with Mus musculus. Description: Tail-flick latency was determined at a concentration of 50 mg/Kg. The gist of the method:
as §5

Assay [28] has as its system Mus musculus. As to the kind of experiment: Evaluated for reduction in spontaneous locomotor activity in mice at a dose of 50 mg/Kg. The gist of the method: as §6
The test system of assay [29] is Mus musculus. As to the kind of experiment: Evaluated for catalepsy activity in mice and percentage immobility was determined at a concentration of 50 mg/Kg. The gist of the method:
as §4

The subject of assay [30] is Mus musculus. Description: Evaluated for hypothermic activity in mice at a dose of 50 mg/Kg. A digest of the protocol:
as §3

In assay [31] the test system is Mus musculus. Description: Evaluated for reduction in spontaneous locomotor activity in mice at a dose of 10 mg/Kg. A digest of the protocol:
as §6

Assay [32] has as its system Mus musculus. Description: Evaluated for hypothermic activity in mice at a dose of 10 mg/Kg. A digest of the protocol: as §3
The subject of assay [33] is Mus musculus. Description: Tail-flick latency was determined at a concentration of 10 mg/Kg. A digest of the protocol:
as §5

A value given as a limit tells only on which side of the number the result lay.

Turning to `C=C(CN(CCCl)CCCl)[C@@H]1CCC(C)=CC1c1c(O)cc(CCCCC)cc1O` (stereo partly specified), the values for the Temperature in the assay with Mus musculus [1], in the assay with Mus musculus [5] and with Mus musculus [6] were -1.8 °C, -1.1 °C and under -3.8 °C, respectively. The Spont activity came out at 81 Counts 10min-1 with Mus musculus [2], 75 Counts 10min-1 in the assay on Mus musculus [3] and 90 Counts 10min-1 in the assay on Mus musculus [4]. In the assay on Mus musculus [7], the Tail flick latency is -0.2 s.
For `CCCCCc1cc(O)c2c(c1)OC(C)(CNCC)[C@@H]1CC=C(C)CC21` (stereo partly specified), the Temperature in the assay on Mus musculus [8] was -1.5 °C; in the assay with Mus musculus [11] it was -0.9 °C; with Mus musculus [17] it was -0.7 °C. The values for the Immobility in the assay on Mus musculus [9], with Mus musculus [12] and in the assay with Mus musculus [14] were 13%, 20% and 16%, respectively. Also, the results for the Tail flick latency in the assay on Mus musculus [10], in the assay with Mus musculus [13] and in the assay on Mus musculus [19] were under 2.8 s, 2.2 s and 1 s, respectively. Besides, the Spont activity with Mus musculus [15] is reported as 35 Counts 10min-1; in the assay on Mus musculus [16], 52 Counts 10min-1; in the assay on Mus musculus [18], 35 Counts 10min-1.
With `C=C(CNCC)[C@@H]1CCC(C)=CC1c1c(O)cc(CCCCC)cc1O` (stereo partly specified), the Immobility with Mus musculus [9] is listed as 4%; with Mus musculus [12], 7%. Moreover, the results for the Temperature in the assay on Mus musculus [11] and in the assay with Mus musculus [20] were -0.8 °C and under -2.1 °C, respectively. In addition, the Spont activity was 53 Counts 10min-1 in the assay with Mus musculus [16] and under 27 Counts 10min-1 with Mus musculus [18]. Besides, the Tail flick latency worked out at 1 s in the assay on Mus musculus [21] and 0.6 s in the assay with Mus musculus [19].
As to `CCCCCc1cc(O)c2c(c1)OC(C)(CN)[C@@H]1CC=C(C)CC21` (stereo partly specified), the results for the Immobility in the assay on Mus musculus [9], in the assay on Mus musculus [22] and in the assay on Mus musculus [25] were 13%, 15% and 24%, respectively. Also, the Tail flick latency was 1.1 s with Mus musculus [10], under 1.9 s with Mus musculus [13], 1.1 s in the assay on Mus musculus [24] and 0.6 s in the assay on Mus musculus [19]. For the same compound, the Temperature in the assay on Mus musculus [11] is -0.8 °C; in the assay on Mus musculus [17], -0.7 °C; with Mus musculus [20] it was -1.1 °C; in the assay with Mus musculus [26], under -3 °C. Besides, the Spont activity is under 42 Counts 10min-1 in the assay with Mus musculus [15], 68 Counts 10min-1 in the assay with Mus musculus [16], under 25 Counts 10min-1 in the assay with Mus musculus [23] and under 43 Counts 10min-1 with Mus musculus [18].
As to `CCCCCc1cc(OC(C)=O)c2c(c1)OC(C)(C)[C@@H]1CC=C(CN(CCCl)CCCl)CC21.Cl` (stereo partly specified), the results for the Tail flick latency in the assay on Mus musculus [27] and in the assay with Mus musculus [19] were 0.6 s and 0.5 s, respectively. Also, the Spont activity with Mus musculus [28] is listed as 26 Counts 10min-1; with Mus musculus [16] it was 51 Counts 10min-1. The Immobility with Mus musculus [9] is recorded as 4%; in the assay with Mus musculus [29], under 31%. Also, the Temperature with Mus musculus [11] was -1.8 °C; with Mus musculus [30] it was under -3.3 °C.
For the compound `CCCCCc1cc(O)c2c(c1)OC(C)(C)[C@@H]1CC=C(CNCC)CC21.Cl` (stereo partly specified), the Spont activity in the assay on Mus musculus [31] came out at 54 Counts 10min-1; with Mus musculus [16] it was 49 Counts 10min-1. The Temperature in the assay with Mus musculus [11] was -1.8 °C; with Mus musculus [32], under -3.8 °C. In addition, the Tail flick latency is listed as 0.5 s in the assay with Mus musculus [19] and under 2.6 s in the assay with Mus musculus [33].

Source of the values: ChEMBL document CHEMBL1124770, “Synthesis and pharmacological evaluation of amino, azido, and nitrogen mustard analogues of 10-substituted cannabidiol and 11- or 12-substituted delta 8-tetrahydrocannabinol” (1990).
